# Rev-RRE block = disrupts HIV-1 Rev binding to RRE RNA | P05866 | Rev peptide-RRE RNA binding, FRET | inhibition, % at 8 µM | actives 0.79% (n = 97,000);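 active = inhibition above the screen-wide mean plus 3 SD, cut at about 35% in these data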;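 note: 0% = median DMSO wells and 100% = median Neomycin B control wells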
#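 Assay system: labelled RRE RNA duplex and labelled Rev peptide / Medium: HEPES pH 7.5 salt buffer with EDTA / Reagent: labelled Rev peptide / Schedule: 5 + 15 min at 25 °C / Signal: FRET, excitation 480 nm, emission 540 nm donor and 671 nm acceptor / Benchmarks: DMSO and neomycin B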
# CYP2C9 inh = blocks human cytochrome P450 2C9; P11712; CYP2C9 Supersomes, luciferin-H conversion, luminescence; inhibition, % at 5 µM; actives 20% (n = 96,000); AID 777;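 active = blocking of liver enzyme CYP2C9 beyond about 50% at 5 µM, limit read from the data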
# CYP2C9 act = CYP2C9 (human) activation; P11712; activation factor at 5 µM; AID 1024; actives 1.4% (n = 96,000); recombinant CYP2C9, luciferin-H conversion, luminescence; stronger effect = higher value; factor 1 = untreated enzyme, 0 = blocked;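 active = activation factor of 2 or more for CYP2C9 at a 5 µM dose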;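 note: 0 = sulfaphenazole-blocked wells and 1 = vehicle-only wells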
# Cav3 T inh = blocks human Cav3.2 T-type calcium channel | O95180 | Cav3.2-expressing cells, Fluo-4 calcium fluorescence FDSS; stronger effect = lower value | B-score at 10 µM | actives 4% (n = 100,000) | AID 449739;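 active = single-dose well whose peak fluorescence ratio is a statistical outlier from its plate by either plate-standardised score or position-corrected B-score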
# CYP2C19 inhib = human CYP2C19 inhibition; P33261; CYP2C19 Supersomes, luciferin-H EGE luminescence, 30 min; inhibition, % at 5 µM; actives 21% (n = 96,000); AID 778;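 active = CYP2C19 inhibition above a set limit at 5 µM in the primary screen, cut at about 50% in these data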;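 note: plate controls were negative control wells for no effect and 2.5 mM tranylcypromine positive control for full effect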
# Target sequence (P33261 whole entry, looked up): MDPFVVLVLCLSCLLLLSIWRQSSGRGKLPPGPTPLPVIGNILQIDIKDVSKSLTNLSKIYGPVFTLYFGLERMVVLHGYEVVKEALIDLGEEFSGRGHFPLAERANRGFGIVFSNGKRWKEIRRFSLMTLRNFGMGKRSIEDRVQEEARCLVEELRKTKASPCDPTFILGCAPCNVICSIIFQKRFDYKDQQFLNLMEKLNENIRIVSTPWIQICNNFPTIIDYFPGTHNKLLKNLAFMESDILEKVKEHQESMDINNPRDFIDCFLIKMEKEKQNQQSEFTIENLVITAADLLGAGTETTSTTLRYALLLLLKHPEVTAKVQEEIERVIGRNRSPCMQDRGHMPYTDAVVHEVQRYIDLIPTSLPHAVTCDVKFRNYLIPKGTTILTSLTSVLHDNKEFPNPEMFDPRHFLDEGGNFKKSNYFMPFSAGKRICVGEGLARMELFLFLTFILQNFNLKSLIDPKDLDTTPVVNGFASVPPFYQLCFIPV
# CYP2C19 activ = increases human CYP2C19 enzyme activity. recombinant CYP2C19, luciferin-H EGE luminescence; stronger effect = higher value; 0 = fully inhibited enzyme, 1 = untreated enzyme. 96,000 tested, under 10 active. P33261. AID 1025. activation factor at 5 µM;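 active = activation factor of at least 2 at 5 µM in the primary screen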;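 note: 0 = wells with 2.5 mM tranylcypromine and 1 = vehicle-only wells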
# Numbers without * were called inactive; / = no result shown. In the library only some 27% were active in any assay of this set; here they are far more common.
SMILES,Rev-RRE block,CYP2C9 inh,CYP2C9 act,Cav3 T inh,CYP2C19 inhib,CYP2C19 activ
Cc1ccc(S(=O)(=O)N2CCN(C(=O)CSc3nc4ccccc4o3)C2)cc1,11,44,0.6,/,88*,0.1
CCc1ccc2nc(-c3cccc(C)c3)nc(SCC(=O)NCC3CCCO3)c2c1 (stereo not given),5,75*,0.2,-0.7,60*,0.4
CCOc1cc2[nH]c(=S)n(CC3CCCN3CC)c(=O)c2cc1OCC (stereo not given),/,-6,1.1,1.3,-12,1.1
CC(=O)/C=N/Nc1ccccc1,7,60*,0.4,-0.45,-6,1.1
CN1C(=O)N(c2ccccc2)C(Nc2nncs2)C1(C)C (stereo not given),6,3,1,/,-13,1.1
COCCn1nnnc1CN1CCC(Cc2ccccc2)CC1,1,/,/,0.86,/,/
Cc1ccc(C(=O)Nc2cccc(C(=O)NCc3ccco3)c2)cc1,-2,83*,0.2,/,12,0.9
CC(C)C(=O)Nc1ncc(C(F)(F)F)cc1Cl,4,7,0.9,1.2,-8,1.1
COC(=O)CCCC1=CC2=C(c3ccccc3)C(=O)C(C)(OC(=O)C3CCCC3)C(=O)C2=CN1Cc1ccc(OC)cc1 (stereo not given),/,/,/,-0.02,/,/
COc1ccc(C(=O)N2CCCCC2)cc1S(=O)(=O)Nc1cccc(C(=O)O)c1,8,/,/,0.74,/,/
Oc1ccc(-c2nc(=S)[nH][nH]2)cc1,0,/,/,1.3,/,/
O=C(O)CC(NS(=O)(=O)c1ccc(Br)cc1)c1ccco1 (stereo not given),10,-10,1.1,-0.064,-12,1.1
COc1ccc(S(=O)(=O)N(n2c(C)nnc2-n2nc(C)cc2C)S(=O)(=O)c2ccc(OC)cc2)cc1,0,/,/,0.0032,/,/
CCC1CCCCN1CC(=O)Nc1cc(C)nn1-c1nc(C)cc(C)n1 (stereo not given),-1,93*,0.1,0.027,52*,0.5
O=C(CC1C(=O)N(c2ccc(F)cc2)C(=O)N1Cc1ccccn1)Nc1ccccc1 (stereo not given),7,19,0.8,-0.37,56*,0.4
CC(=O)Nc1ccc(S(=O)(=O)N(CC(=O)O)Cc2ccccc2)cc1,7,-7,1.1,-0.12,4,1
O=C1c2ccccc2C(O)(Cc2ccccc2)N1C1CCCCC1 (stereo not given),9,38,0.6,-0.91,36,0.6
Cc1ccc(CCNC(=O)CCNS(=O)(=O)c2ccc3c(c2)oc(=O)n3C)cc1,/,0,1,-0.086,58*,0.4
CCOC(=O)c1cc(-c2ccccc2)n(CC(=O)O)c1C,/,72*,0.3,-0.11,5,0.9
COc1cccc(CNC(=O)C2(C)Oc3ccccc3NC2=O)c1 (stereo not given),5,92*,0.1,-0.12,72*,0.3
O=C(O)CCC(=O)NCc1ccc(F)cc1,9,49,0.5,0.048,8,0.9
O=C(CSc1nnc(-c2cccs2)n1CC1CCCO1)c1cc2ccccc2o1 (stereo not given),11,32,0.7,/,19,0.8
O=C(CCCN1C(=O)c2cccc3cccc(c23)C1=O)N1CCc2ccccc2C1,0,-296,4*,-0.81,52*,0.5
CCc1cccc2c(SCC(=O)NCC3CCCO3)nc(-c3ccc(F)cc3)nc12 (stereo not given),4,41,0.6,0.22,2,1
O=C(O)c1ccc(NS(=O)(=O)c2ccc(Cl)c(Cl)c2)cc1O,6,24,0.8,-0.23,-4,1
O=C(Nc1ccc(CN2CCOCC2)cc1)c1ccc(-c2cc(Cl)ccc2Cl)o1,1,65*,0.3,0.42,55*,0.5
CC(C)C[C@H](NC(=O)OC(C)(C)C)c1nnc(SCC(=O)Nc2ccc(Br)cc2)o1,11,24,0.8,-6.5*,65*,0.3
CC(C)NC(=O)c1ccc2c(=O)n(C3CCCC3)c(=S)[nH]c2c1,9,8,0.9,-0.49,2,1

# Screening results from PubChem.
